Rows were chosen to be rich in hits. Some 1.4% of all compounds tested hit in one or more screens of this group.
Tb MetRS inh: blocks T. brucei methionyl-tRNA synthetase activity. purified T. brucei MetRS, ATP depletion, Kinase-Glo luminescence. inhibition, % at 11.9 µM. hit rate 0.4% among 360,000. AID 624268;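 active = inhibition above a per-plate cutoff of the control wells' mean inhibition plus 3 SD, cut at about 5.5% in these data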;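 also: 0% = DMSO wells median and 100% = median of wells with control inhibitor compound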
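Test system: purified T. brucei MetRS enzyme. Also added: ATP, methionine and E. coli bulk tRNA substrates. Compound: 11.9 µM single point. Schedule: 15 min enzyme-compound preincubation, 2 h reaction, 10 min detection, 25 °C. Signal: luciferase luminescence of residual ATP, Kinase-Glo. Evaluation: percent inhibition versus plate control medians. Controls: DMSO wells, low control.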
Rin1-Abl PPI inh: human Rin1-Abl interaction inhibition | hit rate 0.4% among 360,000 | AID 588664 | P00519+Q13671 | TR-FRET Rin1/Abl binding, biochemical | inhibition, % at 7.35 µM; in the data active = inhibition above about 5%, passing the limit was not always enough
ATG4B inh: blocks human ATG4B protease cleavage of LC3 substrate; Q9Y4P1; ATG4B cleavage of LC3-PLA2, NBD-HPC fluorescence, 1 h; inhibition, % at 8.33 µM; hit rate 0.51% among 340,000; in the data active = inhibition above about 40%
UCH37 inh: human UCH37 deubiquitinating enzyme inhibition; Q9Y5K5; inhibition, % (concentration not given with the values); hit rate 0.33% among 330,000; AID 588478; purified proteasome/UCH37, Ub-AMC cleavage fluorescence;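 active = mean inhibition over replicate wells above about 20%, limit read from the data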;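 also: 0% = compound-free wells with enzyme and 100% = wells lacking proteasome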
Target sequence (Q9Y5K5 whole entry, looked up): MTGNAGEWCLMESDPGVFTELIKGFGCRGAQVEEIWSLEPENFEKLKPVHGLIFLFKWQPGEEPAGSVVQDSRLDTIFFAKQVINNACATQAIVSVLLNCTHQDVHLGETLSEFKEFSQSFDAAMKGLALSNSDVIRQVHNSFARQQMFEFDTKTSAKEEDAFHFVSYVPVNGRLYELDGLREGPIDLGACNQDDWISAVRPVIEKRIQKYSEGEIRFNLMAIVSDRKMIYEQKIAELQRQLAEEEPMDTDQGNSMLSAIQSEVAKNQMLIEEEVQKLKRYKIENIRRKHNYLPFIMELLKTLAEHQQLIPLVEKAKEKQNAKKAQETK
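Material: human UCH37 enzyme supplied as purified proteasome complex / Amount: 0.15 nM proteasome as dispensed / Buffer or medium: pH 7.4 Tris-HCl (50 mM) with ovalbumin, ATP-MgCl2, DTT / Times: preincubation 30 min, reaction 25 min, room temperature / Technique: AMC fluorescence from Ub-AMC cleavage, excitation 355 nm, emission 460 nm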
TbMetRS confirm: Trypanosoma brucei MetRS inhibition confirmed | shares compounds with Tb MetRS inh | T. brucei MetRS enzyme, luminescence (ATP depletion) | inhibition, % at 11.9 µM | hit rate 93% among 1,400; in the data active = inhibition above about 7%
Jurkat tox: kills Jurkat cells in T. brucei MetRS counterscreen; shares compounds with Tb MetRS inh; Jurkat cells viability, ATP luminescence; inhibition, % at 8.3 µM; hit rate 12% among 1,400; AID 624413; in the data active = inhibition above about 15%;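 also: 0% = vehicle and 100% = reference inhibitor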
Tb MetRS inh FP: T. brucei MetRS inhibition, orthogonal assay; inhibition, % at 11.9 µM; AID 651607; purified T. brucei MetRS, fluorescence polarization; shares compounds with Tb MetRS inh; hit rate 44% among 1,400; in the data active = inhibition above about 17%;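 also: 0% = vehicle wells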
The depositor's hits bear a star; · = no result shown.

SMILES	Tb MetRS inh	Rin1-Abl PPI inh	ATG4B inh	UCH37 inh	TbMetRS confirm	Jurkat tox	Tb MetRS inh FP
Cc1ccc(Cl)cc1NC(=O)COC(=O)CN1C(=O)C2CCCCC2C1=O (stereo not given)	0	-2	-7	2	·	·	·
C(=N\Nc1nc2ccccc2[nH]1)/c1c[nH]c2ccccc12	12*	0	-20	·	26*	13	47*
C[C@H](O)[C@@H]1CN2CCc3c([nH]c4ccccc34)[C@@H]2C[C@@H]1N(C)C(=O)Nc1cc(Cl)cc(Cl)c1	29*	-4	·	·	58*	9	37*
Nc1cc(=O)[nH]c(SCC(=O)Nc2cc(Cl)cc(Cl)c2)n1	29*	-2	5	7	49*	1	28*
Cc1[nH]c2ccccc2c1/C=N/Nc1nc2ccccc2[nH]1	8.3*	0	-19	·	29*	9	30*
O=C(COC(=O)CCCSc1nc2ccccc2[nH]1)Nc1ccc(Cl)cc1	13*	-1	31	6	21*	1	13
Clc1cc(Br)ccc1OCCCn1ccnc1	9.9*	0	-8	0	17*	5	12
Clc1ccc(SCc2nc3ccccc3[nH]2)cc1	17*	0	-7	-1	30*	8	13
CN(Cc1cc(Cl)cc(Cl)c1)[C@H]1C[C@H]2c3[nH]c4ccccc4c3CCN2C(=O)[C@H]1CO	62*	-1	·	·	106*	-3	86*
O=C(Cc1ccon1)c1ccc(O)cc1O	0	3	4	6	·	·	·
CC(=O)c1cccc(NC(=O)C(C)OC(=O)CNC(=O)c2ccc(C)s2)c1 (stereo not given)	14*	-1	-13	3	29*	1	11
O=[N+]([O-])c1ccc(N/N=C/c2c[nH]c3ccccc23)cc1	7.5*	-2	28	·	12*	21*	55*
Fc1ccc2[nH]c3c(N4CCc5ccccc5C4)ncnc3c2c1	58*	-2	34	-14	14*	50*	13
Cc1cc(NC(=O)COC(=O)CCCOc2ccc(Cl)cc2C)no1	6.5*	3	-10	2	11*	-1	8
COc1ccc(OCCCC(=O)NCCc2nc3ccccc3[nH]2)cc1	48*	3	-2	3	70*	-3	32*
O=C(Nc1ccc(F)cc1)c1ccc(-n2cncn2)c([N+](=O)[O-])c1	34*	5	2	1	48*	22*	28*
N/C(=N\O)c1ccc(Oc2ccccc2Cl)c([N+](=O)[O-])c1	0	1	-5	·	·	·	·
O=C1CC(SCCc2nc3ccccc3[nH]2)C(=O)N1c1ccc(F)c(Cl)c1 (stereo not given)	33*	0	1	1	54*	1	30*
Cc1cc(NC(=O)c2ccc(Cl)cc2Cl)n(CCC#N)n1	6.4*	0	-4	1	13*	5	12
O=C1COc2ccc(C(=O)CSc3nnc(NCc4ccccc4)s3)cc2N1	8.7*	2	-13	1	13*	2	14
Cc1cc(NC(=O)COC(=O)CCS(=O)(=O)c2ccc(Cl)cc2)no1	0	2	8	6	·	·	·
CC(=O)Nc1ccc(S(=O)(=O)NCCNS(=O)(=O)c2ccc(NC(C)=O)cc2)cc1	0	1	-2	3	·	·	·
O=C(Nc1cccc(S(=O)(=O)N2CCOCC2)c1)c1ccc(Cl)c([N+](=O)[O-])c1	7.7*	0	-5	0	19*	21*	15
CC(C)C[C@H]1CN(CCCC[C@@H]2CNC(=O)C(=O)N2CCc2ccccc2)C(=O)C(=O)N1Cc1ccccc1	-1	·	·	·	·	·	·
COc1ccc(CNC(=O)[C@@H](Cc2ccccc2)NC(=O)CC[C@H]2O[C@@H](n3ccc(=O)[nH]c3=O)[C@H](O)[C@@H]2O)cc1	-1	0	·	·	·	·	·
SMILES	Tb MetRS inh	Rin1-Abl PPI inh	ATG4B inh	UCH37 inh	TbMetRS confirm	Jurkat tox	Tb MetRS inh FP
CCOC(=O)CCc1n[nH]c(=O)[nH]c1=O	-1	0	6	4	·	·	·
O=C(O)c1ccc(N=C2NC(=O)C(CO)(CO)S2)cc1	0	-3	1	-1	·	·	·
COc1cc2c(cc1OC)CN(c1ccc([N+](=O)[O-])cc1C#N)CC2	11*	-2	-11	5	19*	19*	8
COc1ccc(N2CC(C(=O)NCc3nnnn3-c3ccc(C)c(C)c3)CC2=O)cc1 (stereo not given)	-1	4	-1	2	·	·	·
O=C(NCc1cccc(Cl)c1)c1cccc(S(=O)(=O)N2CCCCC2)c1	5	0	13	3	·	·	·
CCCC(=O)NC(c1cccs1)c1cc([N+](=O)[O-])c2cccnc2c1O (stereo not given)	-1	3	18	13	·	·	·
NS(=O)(=O)c1cccc(NC(=O)COC(=O)Cn2cnc3ccccc32)c1	0	-1	4	5	·	·	·
Cc1cc2c(c(=O)n1CCN(C)C)C(c1ccc(Cl)cc1)C(C#N)=C(N)O2 (stereo not given)	0	-1	-4	1	·	·	·
CCOC(=O)c1nc(Nc2ccc(C)cc2)c2ccccc2n1	-3	-5	-9	-1	·	·	·
Nc1nc(SCC(=O)NCc2ccc(F)cc2)[nH]c(=O)c1NC(=O)c1ccc(Cl)cc1	-1	0	8	·	·	·	·
Oc1ccc2[nH]ccc2c1	0	-1	-13	1	·	·	·
CCCn1nc2cc(C(=O)NC3CCCc4ccccc43)ccc2c1OCC (stereo not given)	0	4	7	1	·	·	·
Cc1ccc(NC(=O)c2ccc(-n3cncn3)c([N+](=O)[O-])c2)cc1F	13*	-3	-3	4	56*	1	25*
Cc1ccc2c(c1)c1nnc(SCC(=O)Nc3cccc(Cl)c3C)nc1n2CC(=O)O	23*	-1	0	7	65*	-7	33*
O=C(CSc1nc2ccccc2[nH]1)NC1CCS(=O)(=O)C1 (stereo not given)	9.3*	-1	3	-2	18*	6	-3
O=C(NCc1nc2ccccc2[nH]1)c1cccc(S(=O)(=O)N2CCOCC2)c1	65*	1	2	-1	94*	7	58*
COc1ccc(OC)c(-n2c(SCC(N)=O)nnc2-c2c[nH]c3ccccc23)c1	9.7*	-1	-4	3	20*	6	10
CN1CCN(c2ccc(CNC(=O)C3Cc4c(-c5ccccc5Oc5ccccc5)ccnc4O3)cc2)CC1 (stereo not given)	0	-5	·	·	·	·	·

Source: PubChem
